In the library only some 2.9% were active in any assay of this set; here they are far more common.
PGC1a acetyl inh = inhibitors of PGC1a acetylation signal, primary screen, cell-based, U2OS, AlphaScreen, inhibitor mode; AlphaScreen anti-acetyl-lysine; with virally co-expressed GCN5 acetyltransferase; inhibition, % at 15.6 µM; 350,000 compounds, 0.17% hits; AID 651687, 2012;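 active = every replicate shows inhibition of at least 40%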;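 note: 0% = neutral control wells and 100% = positive control wells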
Cneo AK release = Cryptococcus neoformans cell lysis inducers, primary screen, AK release luminescence, single concentration; lysis activity, % at 15 µM; AID 651654, 2012; 360,000 compounds, 0.2% hits; C. neoformans lysis, adenylate kinase release luminescence, 4 h; normalised: neutral wells 0, clomiphene wells 100;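 active = mean lysis activity across replicates of at least 80%, whatever share of replicates individually reach that level; inactive = mean lysis activity below 80%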
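Signal: Adenylate kinase release luminescence | Assay system: Log-phase Cryptococcus neoformans yeast cells | Input: Cells at 5 × 10^6 per mL | Buffer or medium: Fresh YPD growth medium | Compound: Single dose | Schedule: Static 4 h at 37 °C with compound, 1 h detection | Controls: Clomiphene | Read-out: Luminescence rise reflecting yeast cell lysis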
Vif inh = HIV Vif self-association inhibitors, primary screen, imaging, HEK293T, single point | 340,000 compounds, 0.35% hits | inhibition, % at 7.49 µM | HEK293T cells, Vif self-association by quenched fluorescence, 24 h; in the data active = inhibition above about 50%, passing the limit was not always enough
Ecoli rRNA inh = reduced GFP signal of wild-type E. coli, primary screen, bacterial rRNA inhibitor project, GFP/RFP fluorescence, OD600, single point | E. coli WT GFP vs humanized-ribosome RFP mutants, 24 h; hits give low values; DMSO median 0, no signal -100 | GFP signal change (wild-type ribosome), % (test concentration not listed) | 350,000 compounds, 1.6% hits | AID 720706, 2013;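 active = significant combined selectivity score with lowered wild-type GFP, culture density cut under 30%, mutant RFP and density less affected; inactive = any of these conditions unmet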
FGF22 binding-1 = binders of human FGF22 protein, primary screen, FGF22 synaptogenesis inhibitor project, biophysical, thermal shift, single point. recombinant FGF22 thermal shift, SYPRO orange fluorescence; percent of sucrose octasulfate shift, DMSO zero. activity (Tm shift, normalised), % at 9.99 µM. 340,000 compounds, 1.5% hits. AID 651658, 2012;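 active = mean Tm shift, scaled 0 neutral to 100 positive control, at about 1.3% or above, every replicate too, limit read from the data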
Target sequence (Q9HCT0 whole entry, looked up): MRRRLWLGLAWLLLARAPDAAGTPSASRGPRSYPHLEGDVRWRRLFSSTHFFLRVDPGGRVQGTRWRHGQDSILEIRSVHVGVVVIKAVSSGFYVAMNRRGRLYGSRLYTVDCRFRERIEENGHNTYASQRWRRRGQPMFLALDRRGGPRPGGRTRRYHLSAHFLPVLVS
PglD DTNB = C. jejuni PglD acetyltransferase inhibitors, primary screen, biochemical, DTNB colorimetric, single point | inhibition, % at 12.5 µM | purified PglD enzyme, DTNB colorimetric CoA detection | 360,000 compounds, 0.098% hits | AID 602405, 2012; in the data active = inhibition above about 16%, passing the limit was not always enough
FGF22 binding-2 = binders of human FGF22 protein, dose response, FGF22 synaptogenesis inhibitor project, biophysical, thermal shift, cherry-pick retest; shares compounds with FGF22 binding-1; recombinant FGF22 thermal shift, SYPRO orange fluorescence; thermal shift activity, °C (ΔTm) at 38 µM; 1,000 compounds, 2% hits; AID 720646, 2013;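 active = fitted rise in melting shift crosses a set limit at or below the top valid dose tested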
SYPRO no-protein = compound-only thermal shift signal without protein, dose response, artefact control for FGF22 binder project, biochemical, cherry-picked samples, RT-PCR instrument. AC50, µM (titrated, usually from 38 µM). shares compounds with FGF22 binding-1. 1,000 compounds, 2% hits. compound-only SYPRO orange thermal shift counter-screen, no protein;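 active = rising signal whose fitted curve reaches the 0.54 level within the top valid dose, showing a melting point, actives reach about 13 µM in these data; inactive = the rest, including activity in the opposite direction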; note: value is where the raw curve crosses a fixed level and not half-maximal
* hit, by the source's call; i = inactive; . = no result given; ! = not confirmed by another sample; [ ] = dose if it differs, or a comment.

SMILES | PGC1a acetyl inh | Cneo AK release | Vif inh | Ecoli rRNA inh | FGF22 binding-1 | PglD DTNB | FGF22 binding-2 | SYPRO no-protein
COc1ccc(NC(=O)N2C[C@@H](O)COC[C@@H]3O[C@@H](CC(=O)NCc4ccccc4OC)CC[C@H]32)cc1 | -2 | 2 | . | 0 | 0 | -2 | . | .
COC(=O)c1c(CC[C@@H](CO)NC(=O)N[C@H](Cc2ccccc2)Cn2cc(-c3ccccn3)nn2)oc(C(C)=O)c1C(=O)OC | -1 | -2 | . | . | 0 | 3 | . | .
CCS(=O)(=O)N[C@@H]1CC[C@H](CC(=O)Nc2ccc(-c3ccccc3)cc2)O[C@@H]1CO | 0 | 0 | . | -2 | 1.2* | 0 | 0.14[35 µM] | i
CCOc1cc(-c2nc(C)c(C(C)=O)n2O)ccc1OCC(=O)Nc1ccc(F)cc1 | -20 | . | -2 | 12 | 2.7* | . | -0.026 | i
C/C=C/c1ccc([C@H]2[C@H](CO)N(C(=O)CC)[C@H]2CNC(=O)CC2CC2)cc1 | -5 | . | . | -3 | . | 0 | . | .
CC1C=NC(S(=O)(=O)N2CC[C@@H]3[C@@H](CO)N(C)c4ccc(-c5ccc(F)cc5)cc4[C@@H]32)=N1 (stereo not given in full) | 2 | 7 | . | -8 | 2.0* | 2 | . | i
O=C(N/N=C/c1cc([N+](=O)[O-])ccc1O)C1CC1 | -1 | -1 | 1 | 0 | 0 | -1 | . | .
Cc1nn(CCOc2ccccc2Cl)c(C)c1[N+](=O)[O-] | . | -1 | 7 | 4 | 1.7* | -1 | -0.008 | i
COc1ccc(S(=O)(=O)Nc2ccc3c(c2)C(=O)N([C@H](C)CO)C[C@@H](C)[C@H](CN(C)C(=O)Nc2cccc4ccccc24)OCCCC[C@@H](C)O3)cc1 | -6 | 1 | . | -2 | 0 | -1 | . | .
Cc1ccc(CCNc2ncnc(Cl)c2N)cc1 | -23 | -1 | -4 | 1 | 1.7* | 2 | -0.12 | i
CN(C)S(=O)(=O)n1cnc([C@@H]2[C@@H]3C(=O)OC[C@@H]3C[C@]23N=CN(Cc2ccccc2)C3=O)c1 | 15 | -1 | 1 | 13 | 29* | 1 | 0.15 | i
COc1ccc(NC(=O)N(C)C[C@@H]2Oc3ccc(NS(=O)(=O)c4ccccc4)cc3C(=O)N([C@H](C)CO)C[C@H]2C)cc1 | 2 | 0 | . | 1 | 5.0* | 0 | 0.048[42 µM] | i
CSCCC(NS(=O)(=O)c1ccc(Cl)c(Cl)c1)C(=O)O (stereo not given) | 6 | . | 20 | 14 | 1.4* | . | -0.094 | i
CCC(=O)Nc1ccc2c(c1)C(=O)N(C)C[C@H](OC)[C@H](C)CN(C(=O)C1CC1)[C@@H](C)CO2 | -15 | 10 | . | -1 | 0 | -2 | . | .
C[C@@H]1CCCCO[C@H](CN(C)C(=O)Nc2ccc3c(c2)OCO3)[C@H](C)CN([C@H](C)CO)C(=O)c2cc(NC(=O)CCC(F)(F)F)ccc2O1 | -6 | -2 | . | -1 | 0 | -2 | . | .
COc1ccc(NC(=O)Nc2ccc3c(c2)C(=O)N(C)C[C@H](OC)[C@@H](C)CN[C@@H](C)CO3)cc1 | -4 | 1 | . | 0 | . | -4 | . | .
CC=Cc1ccc2n(c1=O)C[C@H]1[C@H](CO)[C@@H](C(=O)NCc3ccc4c(c3)OCO4)[C@@H]2N1C(=O)CC (mixture of isomers) | . | -11 | . | 0 | 0 | -3 | . | .
O=C(Nc1ccc(C(=O)O)cc1)Nc1ccc([N+](=O)[O-])cc1 | 16 | 2 | 9 | -10 | 1.9* | 2 | 0.089 | i
C[C@H]1CCCCO[C@H](CN(C)Cc2ccc(C(=O)O)cc2)[C@@H](C)CN([C@@H](C)CO)C(=O)c2cc(NS(C)(=O)=O)ccc2O1 | 5 | 0 | . | 4 | 0 | 2 | . | .
Cc1ccc(S(=O)(=O)Nc2ccc3c(c2)C(=O)N([C@@H](C)CO)C[C@H](C)[C@H](CN(C)Cc2ccc(C(=O)O)cc2)OCCCC[C@H](C)O3)cc1 | 9 | 17 | . | 0 | . | -1 | . | .
O=C(C[C@@H]1C=C[C@H](NC(=O)Nc2cc(F)ccc2F)[C@H](CO)O1)Nc1ccc(-c2ccccc2)cc1 | -5 | 3 | . | -29 | 1.8* | 1 | -0.26 | i
NS(=O)(=O)c1cc(C(=O)NC2CCSc3ccccc32)ccc1Cl (stereo not given) | . | 1 | 8 | 6 | 1.8* | 3 | 0.068 | i
CO[C@@H]1CN(C)C(=O)c2cc(NC(=O)c3ccccc3F)ccc2OC[C@@H](C)N(C)C[C@@H]1C | -5 | 0 | . | -2 | 0 | 1 | . | .
Cc1noc(NS(=O)(=O)c2ccc(NC(=O)c3cccc(S(=O)(=O)N(C)c4ccccc4)c3)cc2)c1C | 5 | -1 | 11 | -9 | 1.6* | -5 | -0.17 | i
C[C@H]1CN([C@@H](C)CO)C(=O)c2cc(C#Cc3ccccc3F)cnc2O[C@H]1CN(C)S(=O)(=O)c1ccccc1 | 0 | . | . | -3 | 1.7* | . | 0.086[42 µM] | i
SMILES | PGC1a acetyl inh | Cneo AK release | Vif inh | Ecoli rRNA inh | FGF22 binding-1 | PglD DTNB | FGF22 binding-2 | SYPRO no-protein
COc1cc(/C=C2\CCn3c2nc2cc(C(=O)O)ccc2c3=O)ccc1OC(F)F | 11 | 0 | 4 | -15 | 1.4* | -4 | 0.17 | i
COc1ccc(S(=O)(=O)Nc2ccc3c(c2)C(=O)N([C@H](C)CO)C[C@H](C)[C@H](CN(C)CC2CC2)OCCCC[C@H](C)O3)cc1 | -11 | 52 | . | 0 | 1.4* | 0 | 0.018 | i
C[C@H](CO)N1C[C@H](C)[C@H](CN(C)C(=O)C2CC2)Oc2ncc(-c3ccccc3F)cc2C1=O | -1 | 16 | . | 3 | 0 | 4 | . | .
CCC(=O)N1CCCCN2[C@H](CO)[C@@H](c3ccc(C#Cc4ccccc4F)cc3)[C@H]2C1 | 3 | 1 | . | -57 | 1.5* | 18 | 0.044[42 µM] | i
O=C(Nc1cccc(S(=O)(=O)N2CCCCC2)c1)C1=NN(c2ccccc2)C(=O)CC1 | -11 | 0 | -2 | -5 | 1.9* | 2 | -0.096 | i
O=C(O)CSc1ccc2ccccc2n1 | -2 | 1 | 7 | . | . | 2 | . | .
